Measured values taken from ChEMBL document CHEMBL1671676, “In vitro activity of nemonoxacin, a novel nonfluorinated quinolone, against 2,440 clinical isolates” (2009).
In brackets after ≈: the same amount, converted by molar mass.

Legend:
Type in all cases: functional
Staphylococcus aureus [1] = assay: Antibacterial activity against non-levofloxacin susceptible Staphylococcus aureus assessed as percent cumulative susceptible isolates at minimum inhibitory concentration of 32 ug/ml by CLSI broth microdilution method; design: scale not given: the % may be the effect or the level left
Staphylococcus aureus [2] = assay: Antibacterial activity against methicillin-resistant Staphylococcus aureus assessed as percent cumulative susceptible isolates at minimum inhibitory concentration of […] by CLSI broth microdilution method; design: scale not given: the % may be the effect or the level left
[3] = test system: Staphylococcus epidermidis; assay: Antibacterial activity against methicillin-susceptible Staphylococcus epidermidis assessed as percent cumulative susceptible isolates at minimum inhibitory concentration of 1 ug/ml by CLSI broth microdilution method; design: scale not given: the % may be the effect or the level left
Enterococcus faecalis = assay: Antibacterial activity against Enterococcus faecalis assessed as percent cumulative susceptible isolates at minimum inhibitory concentration of 4 ug/ml by CLSI broth microdilution method; design: scale not given: the % may be the effect or the level left
Proteus mirabilis = assay: Antibacterial activity against Proteus mirabilis assessed as percent cumulative susceptible isolates at minimum inhibitory concentration of […] by CLSI broth microdilution method; design: scale not given: the % may be the effect or the level left
Staphylococcus aureus [4] = assay: Antibacterial activity against hospital-associated methicillin-resistant Staphylococcus aureus assessed as percent cumulative susceptible isolates at minimum inhibitory concentration of 2 ug/ml by CLSI broth microdilution method; design: scale not given: the % may be the effect or the level left
How it was run: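 Clinical isolates tested by CLSI broth microdilution using 96-well panels of doubling drug dilutions in cation-adjusted Mueller-Hinton broth with 5% lysed horse blood. MIC was read from these panels. Panel quality control used CLSI ATCC strains, including S. pneumoniae 49619, S. aureus 29213, E. faecalis 29212 and E. coli 25922. Cumulative percentages of isolates were tabulated at each MIC.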

Staphylococcus aureus [5] = assay: Antibacterial activity against non-levofloxacin susceptible Staphylococcus aureus assessed as percent cumulative susceptible isolates at minimum inhibitory concentration of […] by CLSI broth microdilution method; design: scale not given: the % may be the effect or the level left
Staphylococcus aureus [6] = assay: Antibacterial activity against methicillin-susceptible Staphylococcus aureus assessed as percent cumulative susceptible isolates at minimum inhibitory concentration of 0.03 ug/ml by CLSI broth microdilution method; design: scale not given: the % may be the effect or the level left
Staphylococcus aureus [7] = assay: Antibacterial activity against Levofloxacin-susceptible Staphylococcus aureus assessed as percent cumulative susceptible isolates at minimum inhibitory concentration of […] by CLSI broth microdilution method; design: scale not given: the % may be the effect or the level left
Staphylococcus aureus [8] = assay: Antibacterial activity against Levofloxacin-susceptible Staphylococcus aureus assessed as percent cumulative susceptible isolates at minimum inhibitory concentration of 0.06 ug/ml by CLSI broth microdilution method; design: scale not given: the % may be the effect or the level left
Streptococcus pneumoniae [9] = assay: Antibacterial activity against penicillin-resistant Streptococcus pneumoniae by CLSI M7-A7 broth microdilution method
How it was run: (§1)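 Broth microdilution per CLSI guidelines on clinical isolates, using panels of doubling drug dilutions in cation-adjusted Mueller-Hinton broth with 5% lysed horse blood. MIC read per CLSI, and cumulative percentage of isolates inhibited at each concentration tabulated.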

[10] = Ratio of fAUC (0 to 24 hrs) in in vitro PK/PD model at 750 mg to MIC for Staphylococcus epidermidis
[11] = test system: Stenotrophomonas maltophilia; assay: Antibacterial activity against Stenotrophomonas maltophilia by CLSI M7-A7 broth microdilution method
Staphylococcus aureus [12] = assay: Antibacterial activity against methicillin-resistant Staphylococcus aureus assessed as percent cumulative susceptible isolates at minimum inhibitory concentration of 0.06 ug/ml by CLSI broth microdilution method; design: scale not given: the % may be the effect or the level left
Pseudomonas aeruginosa [13] = assay: Antibacterial activity against Pseudomonas aeruginosa assessed as percent cumulative susceptible isolates at minimum inhibitory concentration of 8 ug/ml by CLSI broth microdilution method; design: scale not given: the % may be the effect or the level left
Streptococcus pneumoniae [14] = assay: Antibacterial activity against Streptococcus pneumoniae by CLSI M7-A7 broth microdilution method; how it was run: as §1
Klebsiella pneumoniae [15] = assay: Antibacterial activity against Klebsiella pneumoniae assessed as percent cumulative susceptible isolates at minimum inhibitory concentration of 8 ug/ml by CLSI broth microdilution method; design: scale not given: the % may be the effect or the level left
Escherichia coli = assay: Antibacterial activity against Escherichia coli assessed as percent cumulative susceptible isolates at minimum inhibitory concentration of 0.03 ug/ml by CLSI broth microdilution method; design: scale not given: the % may be the effect or the level left
Staphylococcus aureus [16] = assay: Antibacterial activity against non-levofloxacin susceptible Staphylococcus aureus assessed as percent cumulative susceptible isolates at minimum inhibitory concentration of 64 ug/ml by CLSI broth microdilution method; design: scale not given: the % may be the effect or the level left
Klebsiella pneumoniae [17] = assay: Antibacterial activity against Klebsiella pneumoniae assessed as percent cumulative susceptible isolates at minimum inhibitory concentration of 64 ug/ml by CLSI broth microdilution method; design: scale not given: the % may be the effect or the level left
[18] = Ratio of fAUC (0 to 24 hrs) in in vitro PK/PD model at 750 mg to MIC for penicillin-resistant Streptococcus pneumoniae
Pseudomonas aeruginosa [19] = assay: Antibacterial activity against Pseudomonas aeruginosa assessed as percent cumulative susceptible isolates at minimum inhibitory concentration of 128 ug/ml by CLSI broth microdilution method; design: scale not given: the % may be the effect or the level left
Staphylococcus aureus [20] = assay: Antibacterial activity against methicillin-resistant Staphylococcus aureus assessed as percent cumulative susceptible isolates at minimum inhibitory concentration of 2 ug/ml by CLSI broth microdilution method; design: scale not given: the % may be the effect or the level left
[21] = test system: Staphylococcus epidermidis; assay: Antibacterial activity against methicillin-susceptible Staphylococcus epidermidis assessed as percent cumulative susceptible isolates at minimum inhibitory concentration of […] by CLSI broth microdilution method; design: scale not given: the % may be the effect or the level left
Acinetobacter baumannii [22] = assay: Antibacterial activity against Acinetobacter baumannii by CLSI M7-A7 broth microdilution method
Staphylococcus aureus [23] = assay: Antibacterial activity against non-levofloxacin susceptible Staphylococcus aureus assessed as percent cumulative susceptible isolates at minimum inhibitory concentration of 4 ug/ml by CLSI broth microdilution method; design: scale not given: the % may be the effect or the level left
[24] = test system: Staphylococcus epidermidis; assay: Antibacterial activity against methicillin-susceptible Staphylococcus epidermidis assessed as percent cumulative susceptible isolates at minimum inhibitory concentration of 0.03 ug/ml by CLSI broth microdilution method; design: scale not given: the % may be the effect or the level left
Staphylococcus aureus [25] = assay: Antibacterial activity against methicillin-susceptible Staphylococcus aureus assessed as percent cumulative susceptible isolates at minimum inhibitory concentration of 2 ug/ml by CLSI broth microdilution method; design: scale not given: the % may be the effect or the level left
Pseudomonas aeruginosa [26] = assay: Antibacterial activity against Pseudomonas aeruginosa assessed as percent cumulative susceptible isolates at minimum inhibitory concentration of 256 ug/ml by CLSI broth microdilution method; design: scale not given: the % may be the effect or the level left
[27] = test system: Staphylococcus epidermidis; assay: Antibacterial activity against methicillin-resistant Staphylococcus epidermidis assessed as percent cumulative susceptible isolates at minimum inhibitory concentration of 4 ug/ml by CLSI broth microdilution method; design: scale not given: the % may be the effect or the level left
Enterococcus faecium = assay: Antibacterial activity against Enterococcus faecium assessed as percent cumulative susceptible isolates at minimum inhibitory concentration of 1 ug/ml by CLSI broth microdilution method; design: scale not given: the % may be the effect or the level left
Pseudomonas aeruginosa [28] = assay: Antibacterial activity against Pseudomonas aeruginosa assessed as percent cumulative susceptible isolates at minimum inhibitory concentration of 0.06 ug/ml by CLSI broth microdilution method; design: scale not given: the % may be the effect or the level left
[29] = test system: Stenotrophomonas maltophilia; assay: Antibacterial activity against Stenotrophomonas maltophilia assessed as percent cumulative susceptible isolates at minimum inhibitory concentration of 0.5 ug/ml by CLSI broth microdilution method; design: scale not given: the % may be the effect or the level left
Acinetobacter baumannii [30] = assay: Antibacterial activity against Acinetobacter baumannii assessed as percent cumulative susceptible isolates at minimum inhibitory concentration of 0.06 ug/ml by CLSI broth microdilution method; design: scale not given: the % may be the effect or the level left
Staphylococcus aureus [31] = assay: Antibacterial activity against methicillin-resistant Staphylococcus aureus assessed as percent cumulative susceptible isolates at minimum inhibitory concentration of 8 ug/ml by CLSI broth microdilution method; design: scale not given: the % may be the effect or the level left
Streptococcus pneumoniae [32] = assay: Antibacterial activity against penicillin-resistant Streptococcus pneumoniae assessed as percent cumulative susceptible isolates at minimum inhibitory concentration of 1 ug/ml by CLSI broth microdilution method; design: scale not given: the % may be the effect or the level left

COc1c(N2C[C@@H](C)C[C@H](N)C2)ccc2c(=O)c(C(=O)O)cn(C3CC3)c12 [NEMONOXACIN]
Activity (Staphylococcus aureus [1]): 98% | Activity (Staphylococcus aureus [2]): 4.7% | Activity [3]: 95.3% | Activity (Enterococcus faecalis): 98.8% | Activity (Proteus mirabilis): 24.2% | Activity (Staphylococcus aureus [4]): 22.2% | Activity (Staphylococcus aureus [5]): 8.9% | Activity (Staphylococcus aureus [6]): 71.9% | Activity (Staphylococcus aureus [7]): 33.8% | Activity (Staphylococcus aureus [8]): 97.1% | MIC90 (Streptococcus pneumoniae [9]): 0.03 µg/mL (≈ 0.0808 µM) | RatioAUC/MIC [10]: 98 | MIC90 [11]: ≥ 4 µg/mL | Activity (Staphylococcus aureus [12]): 6.3% | Activity (Pseudomonas aeruginosa [13]): 78.8% | MIC90 (Streptococcus pneumoniae [14]): 0.015 µg/mL (≈ 0.0404 µM) | Activity (Klebsiella pneumoniae [15]): 95% | Activity (Escherichia coli): 1.5% | Activity (Staphylococcus aureus [16]): 100% | Activity (Klebsiella pneumoniae [17]): 98.5% | RatioAUC/MIC [18]: > 393 | Activity (Pseudomonas aeruginosa [19]): 97.8% | Activity (Staphylococcus aureus [20]): 37.8% | Activity [21]: 37.2% | MIC90 (Acinetobacter baumannii [22]): 1 µg/mL (≈ 2.69 µM) | Activity (Staphylococcus aureus [23]): 67.3% | Activity [24]: 53.5% | Activity (Staphylococcus aureus [25]): 96% | Activity (Pseudomonas aeruginosa [26]): 99.3%

C[C@H]1COc2c(N3CCN(C)CC3)c(F)cc3c(=O)c(C(=O)O)cn1c23.C[C@H]1COc2c(N3CCN(C)CC3)c(F)cc3c(=O)c(C(=O)O)cn1c23.O [LEVOFLOXACIN]
Activity [27]: 11.1% | Activity (Enterococcus faecium): 10.5% | Activity (Pseudomonas aeruginosa [28]): 2.2% | Activity [29]: 7.7% | Activity (Acinetobacter baumannii [30]): 6.7% | Activity (Staphylococcus aureus [31]): 22.8% | Activity (Streptococcus pneumoniae [32]): 90.6%
